# Measured values published in ChEMBL document CHEMBL3351548, “UNC2025, a potent and orally bioavailable MER/FLT3 dual inhibitor” (J Med Chem, 2014).
# Calls of active or inactive are those of the source. The rule behind the calls is not given here.
# Assays:
# [1] = Cmax in Swiss albino mouse at 3 mg/kg, iv; type: ADME, organism-based; set-up: dose 3 mg/kg, route intravenous; conditions: in vivo
# How it was run: (§1)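 Mouse PK after single intravenous or oral dose; n = 3 mice per time point. Parameters reported: T1/2, Cmax, AUClast, Vss and CL for iv; Tmax, Cmax, AUClast and %F for po. One iv formulation given is 7.5% v/v N-methyl pyrrolidone with 20% cremophor EL in water.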
# [2] = Cmax in Swiss albino mouse at 3 mg/kg, po; type: ADME, organism-based; set-up: dose 3 mg/kg, route oral; conditions: in vivo; how it was run: as §1
# [3] = Half life in Swiss albino mouse at 3 mg/kg, iv; type: ADME, organism-based; set-up: dose 3 mg/kg, route intravenous; conditions: in vivo; how it was run: as §1
# [4] = Tmax in Swiss albino mouse at 3 mg/kg, po; type: ADME, organism-based; set-up: dose 3 mg/kg, route oral; conditions: in vivo; how it was run: as §1
# [5] = Clearance in Swiss albino mouse at 3 mg/kg, iv; type: ADME, organism-based; set-up: dose 3 mg/kg, route intravenous; conditions: in vivo; how it was run: as §1
# [6] = Volume of distribution at steady state in Swiss albino mouse at 3 mg/kg, iv; type: ADME, organism-based; set-up: dose 3 mg/kg, route intravenous; conditions: in vivo, read-out: Vdss; how it was run: as §1
# [7] = AUClast in Swiss albino mouse at 3 mg/kg, iv; type: ADME, organism-based; set-up: time 0 - last, dose 3 mg/kg, route intravenous; conditions: plasma; how it was run: as §1
# [8] = test system: Mus musculus; experiment: Oral bioavailability in Swiss albino mouse at 3 mg/kg; type: ADME, organism-based; conditions: in vivo; how it was run: as §1
# [9] = AUClast in Swiss albino mouse at 3 mg/kg, po; type: ADME, organism-based; set-up: time 0 - last, dose 3 mg/kg, route oral; conditions: plasma; how it was run: as §1
# [10] = Kinetic solubility of the compound in normal saline at pH 7.4; type: physicochemical; conditions: buffer
# [11] = AUClast in Swiss albino mouse at 1 mg/kg, iv; type: ADME, organism-based; set-up: dose 1 mg/kg, route intravenous, time 0 - last; conditions: plasma; how it was run: as §1
# [12] = test system: Mus musculus; experiment: Oral bioavailability in Swiss albino mouse at 10 mg/kg; type: ADME, organism-based; conditions: in vivo; how it was run: as §1
# [13] = Cmax in Swiss albino mouse at 10 mg/kg, po; type: ADME, organism-based; set-up: dose 10 mg/kg, route oral; conditions: in vivo; how it was run: as §1
# [14] = AUClast in Swiss albino mouse at 10 mg/kg, po; type: ADME, organism-based; set-up: time 0 - last, dose 10 mg/kg, route oral; conditions: plasma; how it was run: as §1
# [15] = Half life in Swiss albino mouse at 1 mg/kg, iv; type: ADME, organism-based; set-up: dose 1 mg/kg, route intravenous; conditions: in vivo; how it was run: as §1
# [16] = Clearance in Swiss albino mouse at 1 mg/kg, iv; type: ADME, organism-based; set-up: dose 1 mg/kg, route intravenous; conditions: in vivo; how it was run: as §1
# [17] = Cmax in Swiss albino mouse at 1 mg/kg, iv; type: ADME, organism-based; set-up: dose 1 mg/kg, route intravenous; conditions: in vivo; how it was run: as §1
# [18] = Tmax in Swiss albino mouse at 10 mg/kg, po; type: ADME, organism-based; set-up: dose 10 mg/kg, route oral; conditions: in vivo; how it was run: as §1
# [19] = Volume of distribution at steady state in Swiss albino mouse at 1 mg/kg, iv; type: ADME, organism-based; set-up: dose 1 mg/kg, route intravenous; conditions: in vivo, read-out: Vdss; how it was run: as §1
# [20] = target: Receptor-type tyrosine-protein kinase FLT3 (Homo sapiens) (UniProt P36888); conditions: MOLM-14, 10 to 50 nM
# [21] = target: T1, Tyrosine-protein kinase Mer (Homo sapiens) (UniProt Q12866); conditions: A549, 50 to 300 nM
# T1 sequence (whole entry): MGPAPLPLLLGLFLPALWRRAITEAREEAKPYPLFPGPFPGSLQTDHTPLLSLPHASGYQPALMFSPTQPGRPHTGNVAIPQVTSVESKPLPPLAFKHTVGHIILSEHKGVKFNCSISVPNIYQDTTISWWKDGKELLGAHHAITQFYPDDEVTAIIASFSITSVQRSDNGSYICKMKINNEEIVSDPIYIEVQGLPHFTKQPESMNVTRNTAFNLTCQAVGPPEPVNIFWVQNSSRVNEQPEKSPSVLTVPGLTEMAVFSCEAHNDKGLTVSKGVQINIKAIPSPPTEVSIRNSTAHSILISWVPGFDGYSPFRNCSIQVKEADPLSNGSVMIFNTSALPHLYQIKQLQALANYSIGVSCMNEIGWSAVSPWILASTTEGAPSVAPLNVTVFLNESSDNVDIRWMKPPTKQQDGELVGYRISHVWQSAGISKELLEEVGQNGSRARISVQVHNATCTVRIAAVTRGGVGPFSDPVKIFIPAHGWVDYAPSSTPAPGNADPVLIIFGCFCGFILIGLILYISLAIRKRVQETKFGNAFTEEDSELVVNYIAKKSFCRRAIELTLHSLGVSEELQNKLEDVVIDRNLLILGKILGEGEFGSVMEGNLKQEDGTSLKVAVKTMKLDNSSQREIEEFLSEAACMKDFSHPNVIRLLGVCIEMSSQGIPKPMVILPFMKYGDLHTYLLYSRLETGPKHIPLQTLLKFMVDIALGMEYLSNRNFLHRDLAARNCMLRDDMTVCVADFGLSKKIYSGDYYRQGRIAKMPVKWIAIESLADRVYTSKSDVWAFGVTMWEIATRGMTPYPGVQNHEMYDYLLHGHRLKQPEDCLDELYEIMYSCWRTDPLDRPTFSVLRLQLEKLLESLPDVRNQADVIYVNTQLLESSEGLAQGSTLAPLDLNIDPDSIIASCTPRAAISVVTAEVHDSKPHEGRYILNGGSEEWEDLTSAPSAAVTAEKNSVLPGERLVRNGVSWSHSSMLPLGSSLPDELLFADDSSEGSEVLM
# [22] = Plasma concentration in human 697 cells xenografted NOD.Cg-Prkdcscid Il2rgtm1Wjl/SzJ mouse at 3 mg/kg, po administered as single dose measured after 30 mins post dose; type: ADME, organism-based; set-up: dose 3 mg/kg, route oral
# [23] = test system: 697; experiment: Inhibition of Mer phosphorylation in human 697 cells xenografted in NOD.Cg-Prkdcscid Il2rgtm1Wjl/SzJ mouse at 3 mg/kg, po administered as single dose measured after 30 mins post dose by densitometry relative to control; type: functional; conditions: Mus musculus, 697, 0.5 h
# How it was run: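 NSG mice received 2 × 10^6 697 B-ALL cells by tail-vein injection, with 14 days for engraftment. A single 3 mg/kg dose or saline vehicle (10 mL/kg) was given by oral gavage, and femurs were taken 30 min later. Marrow cells were held 10 min at room temperature in RPMI with 20% FBS and 240 μM pervanadate. Mer was then immunoprecipitated and p-Mer/total Mer quantified by Western densitometry; n = 6.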
# [24] = target: Hepatocyte growth factor receptor (Homo sapiens, UniProt P08581); experiment: Inhibition of Met (unknown origin) by Off-chip Mobility Shift Assay
# How it was run: (§2)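 Kinase panel run in duplicate using a microcapillary electrophoresis (mobility shift) assay. Screening concentration was 100 nM. IC50 values were then determined at each kinase's ATP Km.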
# [25] = target: STE20-like serine/threonine-protein kinase (Homo sapiens, UniProt Q9H2G2); experiment: Inhibition of SLK (unknown origin) by Off-chip Mobility Shift Assay; how it was run: as §2
# [26] = target: T2, NUAK family SNF1-like kinase 1 (Homo sapiens, UniProt O60285); experiment: Inhibition of Nuak1 (unknown origin) by Off-chip Mobility Shift Assay; how it was run: as §2
# T2 sequence (O60285 whole entry): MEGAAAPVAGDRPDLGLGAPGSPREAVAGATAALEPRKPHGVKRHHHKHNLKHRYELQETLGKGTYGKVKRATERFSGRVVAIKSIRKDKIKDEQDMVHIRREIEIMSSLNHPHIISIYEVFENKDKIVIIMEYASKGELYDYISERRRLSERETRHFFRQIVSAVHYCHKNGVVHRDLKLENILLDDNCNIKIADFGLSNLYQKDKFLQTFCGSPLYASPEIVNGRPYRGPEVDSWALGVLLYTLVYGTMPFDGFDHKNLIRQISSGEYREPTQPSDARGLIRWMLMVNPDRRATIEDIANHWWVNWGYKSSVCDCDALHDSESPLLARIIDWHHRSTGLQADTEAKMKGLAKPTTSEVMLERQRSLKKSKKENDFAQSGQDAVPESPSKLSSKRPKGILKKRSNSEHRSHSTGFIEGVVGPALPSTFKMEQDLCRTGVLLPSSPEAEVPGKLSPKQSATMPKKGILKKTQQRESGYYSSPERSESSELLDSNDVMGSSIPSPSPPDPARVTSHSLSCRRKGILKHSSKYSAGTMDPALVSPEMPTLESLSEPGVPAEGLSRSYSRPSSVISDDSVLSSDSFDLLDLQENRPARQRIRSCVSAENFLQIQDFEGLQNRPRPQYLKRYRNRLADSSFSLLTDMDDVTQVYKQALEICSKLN
# [27] = target: NT-3 growth factor receptor (Homo sapiens, UniProt Q16288); experiment: Inhibition of TRKC (unknown origin) by Off-chip Mobility Shift Assay; how it was run: as §2
# [28] = target: Mast/stem cell growth factor receptor Kit (Homo sapiens, UniProt P10721); experiment: Inhibition of Kit (unknown origin) by Off-chip Mobility Shift Assay; how it was run: as §2
# [29] = test system: Plasma; experiment: Fraction unbound in plasma of human 697 cells xenografted NOD.Cg-Prkdcscid Il2rgtm1Wjl/SzJ mouse at 3 mg/kg, po administered as single dose measured after 30 mins post dose; type: ADME, organism-based; set-up: dose 3 mg/kg, route oral; conditions: in vivo, 0.5 h
# [30] = Plasma protein binding in human 697 cells xenografted NOD.Cg-Prkdcscid Il2rgtm1Wjl/SzJ mouse at 3 mg/kg, po administered as single dose measured after 30 mins post dose; type: ADME, organism-based; set-up: dose 3 mg/kg, route oral; conditions: read-out: PPB (converted)
# How it was run: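 Plasma protein binding was measured in mice, n = 3.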
# Chain of Mast/stem cell growth factor receptor Kit (P10721 whole entry): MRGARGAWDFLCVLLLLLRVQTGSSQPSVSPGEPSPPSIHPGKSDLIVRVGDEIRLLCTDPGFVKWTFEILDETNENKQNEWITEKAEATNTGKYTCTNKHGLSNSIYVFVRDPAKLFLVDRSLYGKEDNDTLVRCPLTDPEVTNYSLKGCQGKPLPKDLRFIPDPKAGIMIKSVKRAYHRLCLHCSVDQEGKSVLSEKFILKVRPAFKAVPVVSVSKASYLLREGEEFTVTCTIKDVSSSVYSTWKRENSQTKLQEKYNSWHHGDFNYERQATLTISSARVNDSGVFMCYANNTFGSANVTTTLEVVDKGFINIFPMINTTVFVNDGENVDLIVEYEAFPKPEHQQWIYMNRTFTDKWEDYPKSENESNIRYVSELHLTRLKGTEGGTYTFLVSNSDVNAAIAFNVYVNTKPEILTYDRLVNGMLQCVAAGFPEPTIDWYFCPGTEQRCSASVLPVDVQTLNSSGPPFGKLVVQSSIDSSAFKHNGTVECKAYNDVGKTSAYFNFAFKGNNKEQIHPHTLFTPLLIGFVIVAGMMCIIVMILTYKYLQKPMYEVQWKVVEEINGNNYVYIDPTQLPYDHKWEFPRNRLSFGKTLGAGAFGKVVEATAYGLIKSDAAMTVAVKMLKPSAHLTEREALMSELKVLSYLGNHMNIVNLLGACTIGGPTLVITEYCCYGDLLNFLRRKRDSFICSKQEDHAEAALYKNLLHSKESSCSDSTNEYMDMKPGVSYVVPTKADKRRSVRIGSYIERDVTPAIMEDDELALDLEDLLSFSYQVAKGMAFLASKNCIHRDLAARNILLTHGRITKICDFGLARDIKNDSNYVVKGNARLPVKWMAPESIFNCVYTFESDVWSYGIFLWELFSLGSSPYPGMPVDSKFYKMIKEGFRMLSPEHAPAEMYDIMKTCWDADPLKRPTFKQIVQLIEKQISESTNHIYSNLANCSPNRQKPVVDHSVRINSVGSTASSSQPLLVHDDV
# Chain of Receptor-type tyrosine-protein kinase FLT3 (Homo sapiens) (P36888 whole entry): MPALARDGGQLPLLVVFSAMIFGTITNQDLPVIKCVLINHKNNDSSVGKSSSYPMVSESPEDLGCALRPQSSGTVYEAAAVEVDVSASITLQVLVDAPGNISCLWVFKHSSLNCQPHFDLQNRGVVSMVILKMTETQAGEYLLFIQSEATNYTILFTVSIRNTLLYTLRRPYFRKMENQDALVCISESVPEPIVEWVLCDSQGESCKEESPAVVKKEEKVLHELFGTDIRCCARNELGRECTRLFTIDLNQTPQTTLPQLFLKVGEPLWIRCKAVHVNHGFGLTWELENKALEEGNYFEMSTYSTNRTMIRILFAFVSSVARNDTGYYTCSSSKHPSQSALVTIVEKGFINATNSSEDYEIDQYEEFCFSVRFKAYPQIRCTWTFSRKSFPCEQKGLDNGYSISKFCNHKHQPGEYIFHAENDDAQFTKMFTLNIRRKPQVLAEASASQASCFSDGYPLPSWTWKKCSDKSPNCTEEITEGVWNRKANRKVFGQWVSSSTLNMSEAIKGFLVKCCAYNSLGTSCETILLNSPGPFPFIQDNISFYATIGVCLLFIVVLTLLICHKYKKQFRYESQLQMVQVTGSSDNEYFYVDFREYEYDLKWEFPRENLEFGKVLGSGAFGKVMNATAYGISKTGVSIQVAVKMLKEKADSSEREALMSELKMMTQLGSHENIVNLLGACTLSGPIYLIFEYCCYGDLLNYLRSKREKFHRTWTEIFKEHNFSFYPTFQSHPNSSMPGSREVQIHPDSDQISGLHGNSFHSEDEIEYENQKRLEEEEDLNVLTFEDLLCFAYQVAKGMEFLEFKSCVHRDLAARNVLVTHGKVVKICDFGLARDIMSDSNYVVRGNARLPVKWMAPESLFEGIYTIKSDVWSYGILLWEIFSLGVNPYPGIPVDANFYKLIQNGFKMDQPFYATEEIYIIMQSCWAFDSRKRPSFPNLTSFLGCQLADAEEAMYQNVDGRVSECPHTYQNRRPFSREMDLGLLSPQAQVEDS
# Chain of NT-3 growth factor receptor (Q16288 whole entry): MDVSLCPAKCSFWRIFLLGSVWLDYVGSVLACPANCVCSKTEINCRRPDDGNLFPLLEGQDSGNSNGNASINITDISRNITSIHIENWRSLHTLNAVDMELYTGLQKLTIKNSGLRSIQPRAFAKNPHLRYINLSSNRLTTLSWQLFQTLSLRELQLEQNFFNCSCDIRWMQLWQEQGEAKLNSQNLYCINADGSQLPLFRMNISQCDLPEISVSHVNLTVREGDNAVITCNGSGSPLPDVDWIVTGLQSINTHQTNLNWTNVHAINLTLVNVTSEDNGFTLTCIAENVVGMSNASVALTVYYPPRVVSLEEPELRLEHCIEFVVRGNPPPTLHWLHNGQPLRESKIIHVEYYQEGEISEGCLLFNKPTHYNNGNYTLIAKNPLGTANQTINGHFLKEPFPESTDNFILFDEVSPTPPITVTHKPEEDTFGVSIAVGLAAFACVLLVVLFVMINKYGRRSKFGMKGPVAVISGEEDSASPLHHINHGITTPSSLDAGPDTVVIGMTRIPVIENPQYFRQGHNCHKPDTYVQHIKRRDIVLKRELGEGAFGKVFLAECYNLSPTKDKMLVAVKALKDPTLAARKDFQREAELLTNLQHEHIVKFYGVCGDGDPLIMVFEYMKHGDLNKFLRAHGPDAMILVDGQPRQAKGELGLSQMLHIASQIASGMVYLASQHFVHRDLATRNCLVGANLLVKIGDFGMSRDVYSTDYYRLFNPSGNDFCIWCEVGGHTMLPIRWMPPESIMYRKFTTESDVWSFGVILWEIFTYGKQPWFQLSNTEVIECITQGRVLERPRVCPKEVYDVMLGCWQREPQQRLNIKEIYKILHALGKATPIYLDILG
# Chain of STE20-like serine/threonine-protein kinase (Q9H2G2 whole entry): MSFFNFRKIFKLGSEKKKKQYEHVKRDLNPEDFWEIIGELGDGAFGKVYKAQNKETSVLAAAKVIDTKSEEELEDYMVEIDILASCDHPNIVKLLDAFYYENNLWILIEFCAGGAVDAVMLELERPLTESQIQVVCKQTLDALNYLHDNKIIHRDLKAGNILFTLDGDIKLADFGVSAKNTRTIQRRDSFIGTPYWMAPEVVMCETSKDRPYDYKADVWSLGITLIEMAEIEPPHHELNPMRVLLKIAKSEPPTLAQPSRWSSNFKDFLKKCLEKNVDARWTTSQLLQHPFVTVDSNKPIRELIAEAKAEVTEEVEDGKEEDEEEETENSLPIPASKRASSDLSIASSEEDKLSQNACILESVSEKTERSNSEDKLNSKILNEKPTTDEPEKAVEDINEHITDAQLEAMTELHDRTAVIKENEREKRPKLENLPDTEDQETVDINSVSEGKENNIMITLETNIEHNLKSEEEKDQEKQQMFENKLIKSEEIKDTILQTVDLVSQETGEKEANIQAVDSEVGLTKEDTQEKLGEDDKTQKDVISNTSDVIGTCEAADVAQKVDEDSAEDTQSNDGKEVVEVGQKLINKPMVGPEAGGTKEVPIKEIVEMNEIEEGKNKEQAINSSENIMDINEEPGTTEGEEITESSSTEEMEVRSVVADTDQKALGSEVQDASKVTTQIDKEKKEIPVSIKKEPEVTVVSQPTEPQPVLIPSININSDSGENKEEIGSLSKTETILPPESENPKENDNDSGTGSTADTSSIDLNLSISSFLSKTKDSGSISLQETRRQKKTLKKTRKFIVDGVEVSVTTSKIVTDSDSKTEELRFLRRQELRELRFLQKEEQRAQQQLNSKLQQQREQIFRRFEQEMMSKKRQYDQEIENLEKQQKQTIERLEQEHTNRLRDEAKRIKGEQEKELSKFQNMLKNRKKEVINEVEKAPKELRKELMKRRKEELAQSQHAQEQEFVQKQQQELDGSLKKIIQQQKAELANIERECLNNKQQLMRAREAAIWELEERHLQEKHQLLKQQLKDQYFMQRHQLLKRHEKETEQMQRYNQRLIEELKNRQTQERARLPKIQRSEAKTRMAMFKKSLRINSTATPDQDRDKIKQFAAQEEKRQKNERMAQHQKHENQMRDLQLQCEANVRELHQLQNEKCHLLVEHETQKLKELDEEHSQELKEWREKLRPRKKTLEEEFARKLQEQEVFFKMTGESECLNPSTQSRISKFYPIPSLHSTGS
SMILES,Cmax [1] [nM],Cmax [2] [nM],half-life [3] [min],Tmax [4] [min],clearance [5] [mL/min/kg],Vd [6] [L/kg],AUC(0-t) [7] [µM·h],F [8] [%],AUC(0-t) [9] [µM·h],also measured
CCCCNc1ncc2c(-c3ccc(S(=O)(=O)N4CCOCC4)cc3)nn([C@H]3CC[C@H](O)CC3)c2n1,16000,13,138,30,30,0.43,3.3,0.3,0.01,
CCCCNc1ncc2c(-c3ccc(CN4CCN(C)CC4)cc3)cn([C@H]3CC[C@H](O)CC3)c2n1.Cl,,,,,,,,,,Kinetic_solubility [10]: 38 µg/mL
CCCCNc1ncc2c(-c3ccc(S(=O)(=O)N4CCOCC4)cc3)cn([C@H]3CC[C@H](O)CC3)c2n1,7900,160,13.8,15,70,0.78,1.4,8.4,0.12,
CCCCNc1ncc2c(-c3ccc(S(=O)(=O)N4CCN(C)CC4)c(F)c3)cn([C@H]3CC[C@H](O)CC3)c2n1,,,,,,,,,,AUC(0-t) [11]: 0.27 µM·h; F [12]: 25%; Cmax [13]: 390 nM; AUC(0-t) [14]: 0.66 µM·h; half-life [15]: 48 min; clearance [16]: 103 mL/min/kg; Cmax [17]: 400 nM; Tmax [18]: 15 min; Vd [19]: 5.5 L/kg
CN1CCN(S(=O)(=O)c2ccc(-c3cn([C@H]4CC[C@H](O)CC4)c4nc(NCCC5CC5)ncc34)c(F)c2)CC1,1200,420,72,15,76,5.3,1,67,0.69,
CN1CCN(Cc2ccc(-c3cn([C@H]4CC[C@H](O)CC4)c4nc(NCCC5CC5)ncc34)cc2)CC1,6500,1300,264,60,7.2,2,12,78,9,
CCCCNc1ncc2c(-c3ccc(CN4CCN(C)CC4)cc3)cn([C@H]3CC[C@H](O)CC3)c2n1 [listing 1 of 2 here],,,,,,,,,,inhibition [20]: Active; inhibition [21]: Active
CCCCNc1ncc2c(-c3ccc(CN4CCN(C)CC4)cc3)cn([C@H]3CC[C@H](O)CC3)c2n1 [listing 2 of 2 here],4100,1600,228,30,9.2,2.3,9.2,100,9.2,concentration at 0.5 h [22]: 1600 nM; inhibition in vivo at 3 mg/kg [23]: > 90%; IC50 [24]: 364 nM; IC50 [25]: 6.14 nM; IC50 [26]: 7.97 nM; IC50 [27]: 4.38 nM; IC50 [28]: 8.18 nM; Cp(f) [29]: 22 nM; fraction unbound at 0.5 h [30]: 0.014
